Converted amounts (≈) assume the structure as drawn.
Legend:
[1] = tested on: Histoplasma capsulatum; test: Antifungal activity against Histoplasma capsulatum G217B ATCC 26032 at pH 7 measured over 5 days; assay type: functional, organism-based; details: G217B ATCC 26032, 120 h
In short: (§1)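 Yeasts pre-grown in HMM (37 °C, 5% CO2) to exponential phase, counted by hemacytometer, diluted into RPMI buffered with 25 mM HEPES (pH 7.0) or 25 mM MOPS (pH 5.0) at 5 x 10^5 per well; two-fold dilutions 40 to 0.078 µM, 37 °C, agitated twice daily. A595 read over 5 days, normalized to DMSO controls; 4-day data fitted by 4-parameter regression for IC50; MIC = ≤10% growth.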

[2] = tested on: Cryptococcus neoformans; test: Antifungal activity against wild type fluconazole-sensitive Cryptococcus neoformans serotype A H99 at pH 7 measured over 4 days; assay type: functional, organism-based; details: var grubii H99 , 96 h
In short: (§2)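 YPD-grown exponential-phase yeasts, hemacytometer-counted, diluted into RPMI buffered to pH 7.0 with 25 mM HEPES (or pH 5.0 with […] for pH comparison) at 2 x 10^3 per well; two-fold series 40 to 0.078 µM, 37 °C, agitated twice daily. A595 followed over 4 days versus DMSO controls; day-3 turbidity fitted by 4-parameter regression for IC50; MIC = growth ≤10% of untreated.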

[3] = tested on: P388D1; test: Cytotoxicity against mouse P388D1 cells assessed as reduction in cell viability after 72 hrs by resazurin-based fluorescence assay; details: P388D1, 72 h
In short: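 P388D1 cells in Ham's F-12 + 10% FBS + 2 mM L-glutamine seeded at 5 x 10^3 per well, adhered overnight, exposed to compounds 80 to 0.3 µM for 72 h. Viability read as resorufin fluorescence (530/590 nm) after 0.1 mM resazurin, pre-saturation time points, versus untreated cells; three biological replicates; IC50 by non-linear regression.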

[4] = Therapeutic index, ratio of IC50 for mouse P388D1 cells to IC50 for Histoplasma capsulatum G217B ATCC 26032; assay type: toxicity; details: read-out: Ratio IC50
In short: (§3)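 Ratio of P388D1 IC50 (72 h resazurin viability, 80 to 0.3 µM) to yeast IC50 from RPMI/HEPES pH 7.0 broth dilution with A595 turbidity and 4-parameter regression.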

[5] = Therapeutic index, ratio of IC50 for mouse P388D1 cells to IC50 for wild type Cryptococcus neoformans serotype A H99; assay type: toxicity; details: read-out: Ratio IC50; in short: as §3
[6] = tested on: Cryptococcus neoformans; test: Antifungal activity against wild-type fluconazole-sensitive Cryptococcus neoformans serotype D B3501 measured over 4 days; assay type: functional, organism-based; details: B3501, 96 h; in short: as §2
[7] = tested on: Cryptococcus neoformans; test: Antifungal activity against fluconazole-resistant Cryptococcus neoformans serotype A TES9 harboring erg11 mutant measured over 4 days; assay type: functional, organism-based; details: TES9, 96 h; in short: as §2
[8] = tested on: Cryptococcus neoformans; test: Antifungal activity against fluconazole-resistant Cryptococcus neoformans serotype A MRL862 harboring erg11 mutant measured over 4 days; assay type: functional, organism-based; details: MRL862, 96 h; in short: as §2
[9] = tested on: Histoplasma capsulatum; test: Antifungal activity against RFP expressing Histoplasma capsulatum infected in LacZ-expressing mouse P388D1 cells incubated for 6 days measured daily by fluorescence assay; assay type: functional, organism-based; details: for MIC: 144 h; for IC50: P388D1, 144 h
In short: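 LacZ-expressing P388D1 macrophages (3x10^4 per well, adhered 3 h) infected with RFP Histoplasma yeasts at MOI 1:2 for 3 h, medium replaced with F-12 + 10% serum, overnight at 37 °C, then compound gradient added for 6 days. RFP fluorescence (530/590 nm) read daily; day-4 values relative to untreated infected cells fitted by non-linear regression; triplicate.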

[10] = Aqueous solubility of the compound at pH 5; assay type: physicochemical; details: aqueous medium
[11] = Aqueous solubility of the compound at pH 7; assay type: physicochemical; details: aqueous medium
[12] = Ratio of aqueous solubility at pH 5 to aqueous solubility at pH 7; assay type: physicochemical; details: buffer
[13] = tested on: Histoplasma capsulatum; test: Antifungal activity against Histoplasma capsulatum G217B ATCC 26032 at pH 5 measured over 5 days; assay type: functional, organism-based; details: G217B ATCC 26032, 120 h; in short: as §1
[14] = tested on: Cryptococcus neoformans; test: Antifungal activity against wild type fluconazole-sensitive Cryptococcus neoformans serotype A H99 at pH 5 measured over 4 days; assay type: functional, organism-based; details: var grubii H99 , 96 h; in short: as §2

SMILES | IC50 [1] [nM] | MIC90 [1] [µM] | IC50 [2] [µM] | MIC90 [2] [µM] | IC50 [3] [µM] | selectivity ratio [4] | further results
CCc1cnc(NC(=O)CCC2CCCCC2)s1 | > 20000 | > 40 | > 20 | > 40 | – | – | –
O=C(Nc1ncc(Cc2cccc3c2CCCC3)s1)C1CCCCC1 | > 20000 | > 40 | > 20 | > 40 | – | – | –
O=C(CCC1CCCCC1)Nc1ncc(Cc2cccc3ccsc23)s1 | 920 | 5 (≈ 1.92 µg/mL) | > 20 | > 40 | 18.9 | 21 | –
O=C(Nc1ncc(CC2CCCC2)s1)C1CCCCC1 | 760 | 1.25 (≈ 0.366 µg/mL) | > 20 | > 40 | > 40 | > 53 | –
O=C(Nc1ncc(Cc2cccc3ccsc23)s1)C1CCCCC1 | 200 | 0.31 (≈ 0.111 µg/mL) | 0.34 | 0.63 (≈ 0.225 µg/mL) | > 40 | > 200 | selectivity ratio [5]: > 118; IC50 [6]: 270 nM; MIC90 [6]: 0.63 µM (≈ 0.225 µg/mL); IC50 [7]: 230 nM; MIC90 [7]: 0.63 µM (≈ 0.225 µg/mL); IC50 [8]: 200 nM; MIC90 [8]: 0.63 µM (≈ 0.225 µg/mL); MIC [9]: 2.5 µM (≈ 0.891 µg/mL); IC50 [9]: 1380 nM
O=C(Nc1ncc(Cc2cccc3nsnc23)s1)C1CCCCC1 | 1540 | 2.5 (≈ 0.896 µg/mL) | 1.52 | 5 (≈ 1.79 µg/mL) | > 40 | > 26 | selectivity ratio [5]: > 26
O=C(Nc1ncc(Cc2cc3sccc3s2)s1)C1CCCCC1 | > 20000 | > 40 | > 20 | > 40 | – | – | –
O=C(Nc1ncc(Cc2ccccc2)s1)C1CCCCC1 | 1060 | 2.5 (≈ 0.751 µg/mL) | 1.36 | 2.5 (≈ 0.751 µg/mL) | > 40 | > 38 | selectivity ratio [5]: > 29
O=C(Nc1ncc(Cc2cccnc2)s1)C1CCCCC1 | > 20000 | – | > 20 | – | – | – | solubility [10]: 590 µg/mL (≈ 1960 µM); solubility [11]: 340 µg/mL (≈ 1130 µM); Ratio [12]: 1.7; IC50 [13]: > 20 µM; MIC90 [13]: > 40 µM; IC50 [14]: > 20 µM; MIC90 [14]: > 40 µM
O=C(CCC1CCCCC1)Nc1ncc(Cc2ccncc2)s1 | 7670 | 20 (≈ 6.59 µg/mL) | > 20 | – | > 40 | > 5 | solubility [10]: 140 µg/mL (≈ 425 µM); solubility [11]: 40 µg/mL (≈ 121 µM); Ratio [12]: 3.5; IC50 [13]: 11.1 µM; MIC90 [13]: 40 µM (≈ 13.2 µg/mL); IC50 [14]: > 20 µM; MIC90 [14]: > 40 µM
O=C(Nc1ncc(Cc2csc3ccccc23)s1)C1CCCCC1 | > 20000 | > 40 | > 20 | > 40 | – | – | –
O=C(c1cnc(NC(=O)C2CCCCC2)s1)c1cccc2ccccc12 | 190 | 0.31 (≈ 0.113 µg/mL) | 0.89 | 2.5 (≈ 0.911 µg/mL) | > 40 | > 211 | selectivity ratio [5]: > 45; IC50 [6]: 380 nM; MIC90 [6]: 1.25 µM (≈ 0.456 µg/mL); IC50 [7]: 470 nM; MIC90 [7]: 1.25 µM (≈ 0.456 µg/mL); IC50 [8]: 410 nM; MIC90 [8]: 1.25 µM (≈ 0.456 µg/mL); MIC [9]: 1.25 µM (≈ 0.456 µg/mL); IC50 [9]: 710 nM
O=C(CCC1CCCCC1)Nc1ncc(CC2CCCC2)s1 | > 20000 | > 40 | > 20 | > 40 | – | – | –
CCc1cnc(NC(=O)C2CCCCC2)s1 | > 20000 | > 40 | > 20 | > 40 | – | – | –

Reference: ChEMBL document CHEMBL4219175, “Synthesis and biological evaluation of aminothiazoles against Histoplasma capsulatum and Cryptococcus neoformans” (Bioorg Med Chem, 2018)
